In ChEMBL document CHEMBL1671684, “In vitro resistance profile of the hepatitis C virus NS3/4A protease inhibitor TMC435” (Antimicrob Agents Chemother, 2010):
pEC50: −log10 of the molar value.

Tests used:
Hepatitis C virus [1] = assay: Ratio of EC50 for Hepatitis C virus subtype 1b expressing NS3 D168Y mutant to EC50 for Hepatitis C virus subtype 1b expressing WT NS3 infected in HuH7 cells after 48 hrs by luciferase reporter assay; assay type: functional, Hepacivirus hominis, genotype 1b, Huh-7
Outline: (§1)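 Transient replicon assay: site-directed single or multiple NS3 mutations engineered into genotype 1b (con1, clone ET) subgenomic bicistronic replicon with luciferase reporter and adaptive mutations E1202G, T1280I, K1846T. Huh7-lunet cells electroporated with 10 μg wild-type or mutant replicon RNA, seeded 4,000 cells/well with nine-point inhibitor dilution; 48 h, 37°C, 5% CO2; luminescence read-out. EC50 as median of individual experiments; fold change versus parental replicon EC50.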

Hepatitis C virus [2] = assay: Ratio of EC50 for Hepatitis C virus subtype 1b expressing NS3 Q80R and D168A mutant to EC50 for Hepatitis C virus subtype 1b expressing WT NS3 infected in HuH7 cells after 48 hrs by luciferase reporter assay; assay type: functional, Hepacivirus hominis, genotype 1b, Huh-7; outline: as §1
Hepatitis C virus [3] = assay: Antiviral activity against Hepatitis C virus subtype 1b expressing NS3 D168Y mutant infected in HuH7 cells after 48 hrs by luciferase reporter assay; assay type: functional, organism-based, Hepacivirus hominis; settings: genotype 1b, Huh-7, 48 h
Outline: (§2)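 Genotype 1b con1 subgenomic bicistronic replicon (clone ET) with luciferase reporter and adaptive mutations E1202G, T1280I, K1846T, carrying site-directed NS3 single or double mutations. 10 μg wild-type or mutant replicon RNA electroporated into Huh7-lunet cells, seeded 4,000 cells/well over a nine-point inhibitor dilution series, 48 h at 37°C, 5% CO2, then luminescence read. EC50 taken as median of individual experiments; fold change relative to parental replicon EC50.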

Hepatitis C virus [4] = assay: Antiviral activity against Hepatitis C virus subtype 1b expressing NS3 T54A mutant infected in HuH7 cells after 48 hrs by luciferase reporter assay; assay type: functional, organism-based, Hepacivirus hominis; settings: genotype 1b, Huh-7, 48 h; outline: as §2
Hepatitis C virus [5] = assay: Antiviral activity against Hepatitis C virus subtype 1b expressing NS3 Q80K and R155K mutant infected in HuH7 cells after 48 hrs by luciferase reporter assay; assay type: functional, organism-based, Hepacivirus hominis; settings: genotype 1b, Huh-7, 48 h; outline: as §2
Hepatitis C virus [6] = assay: Ratio of EC50 for Hepatitis C virus subtype 1b expressing NS3 A156T mutant to EC50 for Hepatitis C virus subtype 1b expressing WT NS3 infected in HuH7 cells after 48 hrs by luciferase reporter assay; assay type: functional, Hepacivirus hominis, genotype 1b, Huh-7; outline: as §2
Hepatitis C virus [7] = assay: Antiviral activity against Hepatitis C virus subtype 1b expressing WT NS3 infected in HuH7 cells after 48 hrs by luciferase reporter assay; assay type: functional, organism-based, Hepacivirus hominis; settings: genotype 1b, Huh-7, 48 h
Outline: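 Huh7-lunet cells were electroporated with 10 μg wild-type genotype 1b subgenomic replicon RNA (clone ET; luciferase reporter; E1202G, T1280I, K1846T). They were seeded at 4,000 cells/well over a nine-point compound dilution series. After 48 h at 37°C, 5% CO2, luciferase reagent was added 1:1, followed by 10–20 min in the dark and a luminescence read. EC50 is the median of individual-experiment EC50s.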

Hepatitis C virus [8] = assay: Ratio of EC50 for Hepatitis C virus subtype 1b expressing NS3 Q80K and R155K mutant to EC50 for Hepatitis C virus subtype 1b expressing WT NS3 infected in HuH7 cells after 48 hrs by luciferase reporter assay; assay type: functional, Hepacivirus hominis, genotype 1b, Huh-7; outline: as §1
Hepatitis C virus [9] = assay: Antiviral activity against Hepatitis C virus subtype 1b expressing NS3 F43S and Q80R mutant infected in HuH7 cells after 48 hrs by luciferase reporter assay; assay type: functional, organism-based, Hepacivirus hominis; settings: genotype 1b, Huh-7, 48 h; outline: as §2
Hepatitis C virus [10] = assay: Antiviral activity against Hepatitis C virus subtype 1b expressing NS3 D168N mutant infected in HuH7 cells after 48 hrs by luciferase reporter assay; assay type: functional, organism-based, Hepacivirus hominis; settings: genotype 1b, Huh-7, 48 h; outline: as §2
Hepatitis C virus [11] = assay: Ratio of EC50 for Hepatitis C virus subtype 1b expressing NS3 Q80R mutant to EC50 for Hepatitis C virus subtype 1b expressing WT NS3 infected in HuH7 cells after 48 hrs by luciferase reporter assay; assay type: functional, Hepacivirus hominis, genotype 1b, Huh-7; outline: as §1
Hepatitis C virus [12] = assay: Ratio of EC50 for Hepatitis C virus subtype 1b expressing NS3 A156V mutant to EC50 for Hepatitis C virus subtype 1b expressing WT NS3 infected in HuH7 cells after 48 hrs by luciferase reporter assay; assay type: functional, Hepacivirus hominis, genotype 1b, Huh-7; outline: as §2
Hepatitis C virus [13] = assay: Antiviral activity against Hepatitis C virus subtype 1b expressing NS3 A156G mutant infected in HuH7 cells after 48 hrs by luciferase reporter assay; assay type: functional, organism-based, Hepacivirus hominis; settings: genotype 1b, Huh-7, 48 h; outline: as §2
Hepatitis C virus [14] = assay: Antiviral activity against Hepatitis C virus subtype 1b expressing NS3 D168I mutant infected in HuH7 cells after 48 hrs by luciferase reporter assay; assay type: functional, organism-based, Hepacivirus hominis; settings: genotype 1b, Huh-7, 48 h; outline: as §2
Hepatitis C virus [15] = assay: Antiviral activity against Hepatitis C virus subtype 1b expressing NS3 S138T mutant infected in HuH7 cells after 48 hrs by luciferase reporter assay; assay type: functional, organism-based, Hepacivirus hominis; settings: genotype 1b, Huh-7, 48 h; outline: as §2
Hepatitis C virus [16] = assay: Ratio of EC50 for Hepatitis C virus subtype 1b expressing NS3 A156S mutant to EC50 for Hepatitis C virus subtype 1b expressing WT NS3 infected in HuH7 cells after 48 hrs by luciferase reporter assay; assay type: functional, Hepacivirus hominis, genotype 1b, Huh-7; outline: as §2
Hepatitis C virus [17] = assay: Ratio of EC50 for Hepatitis C virus subtype 1b expressing NS3 D168E mutant to EC50 for Hepatitis C virus subtype 1b expressing WT NS3 infected in HuH7 cells after 48 hrs by luciferase reporter assay; assay type: functional, Hepacivirus hominis, genotype 1b, Huh-7; outline: as §1
Hepatitis C virus [18] = assay: Ratio of EC50 for Hepatitis C virus subtype 1b expressing NS3 T54S mutant to EC50 for Hepatitis C virus subtype 1b expressing WT NS3 infected in HuH7 cells after 48 hrs by luciferase reporter assay; assay type: functional, Hepacivirus hominis, genotype 1b, Huh-7; outline: as §1
Hepatitis C virus [19] = assay: Ratio of EC50 for Hepatitis C virus subtype 1b expressing NS3 R109K mutant to EC50 for Hepatitis C virus subtype 1b expressing WT NS3 infected in HuH7 cells after 48 hrs by luciferase reporter assay; assay type: functional, Hepacivirus hominis, genotype 1b, Huh-7; outline: as §1
Hepatitis C virus [20] = assay: Antiviral activity against Hepatitis C virus subtype 1b expressing NS3 R109K mutant infected in HuH7 cells after 48 hrs by luciferase reporter assay; assay type: functional, organism-based, Hepacivirus hominis; settings: genotype 1b, Huh-7, 48 h; outline: as §2
Hepatitis C virus [21] = assay: Antiviral activity against Hepatitis C virus subtype 1b expressing NS3 A156T mutant infected in HuH7 cells after 48 hrs by luciferase reporter assay; assay type: functional, organism-based, Hepacivirus hominis; settings: genotype 1b, Huh-7, 48 h; outline: as §2
Hepatitis C virus [22] = assay: Antiviral activity against Hepatitis C virus subtype 1b expressing NS3 V170T mutant infected in HuH7 cells after 48 hrs by luciferase reporter assay; assay type: functional, organism-based, Hepacivirus hominis; settings: genotype 1b, Huh-7, 48 h; outline: as §2
Hepatitis C virus [23] = assay: Ratio of EC50 for Hepatitis C virus subtype 1b expressing NS3 F43S and D168E mutant to EC50 for Hepatitis C virus subtype 1b expressing WT NS3 infected in HuH7 cells after 48 hrs by luciferase reporter assay; assay type: functional, Hepacivirus hominis, genotype 1b, Huh-7; outline: as §1
Hepatitis C virus [24] = assay: Antiviral activity against Hepatitis C virus subtype 1b expressing NS3 D168T mutant infected in HuH7 cells after 48 hrs by luciferase reporter assay; assay type: functional, organism-based, Hepacivirus hominis; settings: genotype 1b, Huh-7, 48 h; outline: as §2
Hepatitis C virus [25] = assay: Antiviral activity against Hepatitis C virus subtype 1b expressing NS3 F43S and D168E mutant infected in HuH7 cells after 48 hrs by luciferase reporter assay; assay type: functional, organism-based, Hepacivirus hominis; settings: genotype 1b, Huh-7, 48 h; outline: as §2
Hepatitis C virus [26] = assay: Antiviral activity against Hepatitis C virus subtype 1b expressing NS3 Q80H and D168E mutant infected in HuH7 cells after 48 hrs by luciferase reporter assay; assay type: functional, organism-based, Hepacivirus hominis; settings: genotype 1b, Huh-7, 48 h; outline: as §2
Hepatitis C virus [27] = assay: Antiviral activity against Hepatitis C virus subtype 1b expressing NS3 R155M mutant infected in HuH7 cells after 48 hrs by luciferase reporter assay; assay type: functional, organism-based, Hepacivirus hominis; settings: genotype 1b, Huh-7, 48 h; outline: as §2
Hepatitis C virus [28] = assay: Ratio of EC50 for Hepatitis C virus subtype 1b expressing NS3 F43V mutant to EC50 for Hepatitis C virus subtype 1b expressing WT NS3 infected in HuH7 cells after 48 hrs by luciferase reporter assay; assay type: functional, Hepacivirus hominis, genotype 1b, Huh-7; outline: as §1
Hepatitis C virus [29] = assay: Antiviral activity against Hepatitis C virus subtype 1b expressing NS3 R155Q mutant infected in HuH7 cells after 48 hrs by luciferase reporter assay; assay type: functional, organism-based, Hepacivirus hominis; settings: genotype 1b, Huh-7, 48 h; outline: as §2

| Structure (SMILES) | Ratio EC50 (Hepatitis C virus [1]) | pEC50 (Hepatitis C virus [3]) | pEC50 (Hepatitis C virus [4]) | pEC50 (Hepatitis C virus [5]) | Ratio EC50 (Hepatitis C virus [6]) | pEC50 (Hepatitis C virus [7]) | Ratio EC50 (Hepatitis C virus [8]) | pEC50 (Hepatitis C virus [10]) | Ratio EC50 (Hepatitis C virus [11]) | Ratio EC50 (Hepatitis C virus [12]) | pEC50 (Hepatitis C virus [13]) | Ratio EC50 (Hepatitis C virus [16]) | Ratio EC50 (Hepatitis C virus [17]) | Ratio EC50 (Hepatitis C virus [19]) | pEC50 (Hepatitis C virus [20]) | pEC50 (Hepatitis C virus [21]) | pEC50 (Hepatitis C virus [24]) | pEC50 (Hepatitis C virus [27]) | pEC50 (Hepatitis C virus [29]) | also measured |
| --- | --- | --- | --- | --- | --- | --- | --- | --- | --- | --- | --- | --- | --- | --- | --- | --- | --- | --- | --- | --- |
| COc1ccc2c(O[C@@H]3C[C@H]4C(=O)N[C@]5(C(=O)NS(=O)(=O)C6CC6)C[C@H]5/C=C\CCCCN(C)C(=O)[C@@H]4C3)cc(-c3nc(C(C)C)cs3)nc2c1C [SIMEPREVIR] | 666 | 5.20 | 8.23 | 5.33 | 44 | 7.96 | 364 | 7.10 | 6.9 | 177 | 6.69 | 0.3 | 40 | 0.7 | 7.96 | 6.42 | 5.39 | 8.46 | 7.68 | Ratio EC50 (Hepatitis C virus [2]): 2655; pEC50 (Hepatitis C virus [9]): 5.74; pEC50 (Hepatitis C virus [14]): 4.63; pEC50 (Hepatitis C virus [15]): 7.11; Ratio EC50 (Hepatitis C virus [18]): 1.2; pEC50 (Hepatitis C virus [22]): 7.28; Ratio EC50 (Hepatitis C virus [23]): 694; pEC50 (Hepatitis C virus [25]): 5.44; pEC50 (Hepatitis C virus [26]): 5.87; Ratio EC50 (Hepatitis C virus [28]): 99 |
| CCC[C@H](NC(=O)[C@@H]1[C@H]2CCC[C@H]2CN1C(=O)[C@@H](NC(=O)[C@@H](NC(=O)c1cnccn1)C1CCCCC1)C(C)(C)C)C(=O)C(=O)NC1CC1 [TELAPREVIR] | 1.2 | 6.73 | 5.81 | 5.53 | 105 | 6.82 | 4.6 | 6.83 | 0.6 | 112 | 7.24 | 20 | 0.6 | 0.8 | 7.18 | 4.69 | 6.74 | 5.39 | 6.24 | – |
